In experiment [1] the test system is Pseudomonas aeruginosa. In words: Antibacterial activity against Pseudomonas aeruginosa ATCC 27853 after 18 to 24 hrs by CA-SFM and NCCLS-based broth microdilution method. In kind it is functional. The method, boiled down:
(§1)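 MIC determined in liquid phase by broth microdilution in U-bottom 96-well plates. Bacteria were grown in Mueller-Hinton broth or agar, and isolate purity was checked at each test by colony morphology and Gram stain. The final inoculum was 1×10^5 CFU/mL, with a series of drug concentrations added. Plates were incubated 18–24 h at 35 °C, and growth was read by absorbance at 540 nm. MIC is expressed in µmol/L and µg/mL.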
Background: Broth dilution looks for growth in wells or tubes with falling amounts of substance.

Experiment [2] deals with Staphylococcus aureus. In words: Antibacterial activity against Staphylococcus aureus ATCC 29213 after 18 to 24 hrs by CA-SFM and NCCLS-based broth microdilution method. In kind it is functional. The method, boiled down:
as §1

Experiment [3] concerns Escherichia coli. Description: Antibacterial activity against Escherichia coli ATCC 25922 after 18 to 24 hrs by CA-SFM and NCCLS-based broth microdilution method. The class given is functional. The gist of the method: as §1
Experiment [4] relates to Enterococcus faecalis. Description: Antibacterial activity against Enterococcus faecalis ATCC 29212 after 18 to 24 hrs by CA-SFM and NCCLS-based broth microdilution method. In kind it is functional. The gist of the method:
as §1

Experiment [5] concerns Staphylococcus aureus. Description: Antibacterial activity against Staphylococcus aureus ATCC 25923 after 18 to 24 hrs by CA-SFM and NCCLS-based broth microdilution method. In kind it is functional. The gist of the method: as §1
In experiment [6] the test system is Staphylococcus aureus. Description: Antibacterial activity against Staphylococcus aureus ATCC 29213 at < 256 ug/mL after 18 to 24 hrs by CA-SFM and NCCLS-based broth microdilution method. In kind it is functional, organism-based.
The test system of experiment [7] is Staphylococcus aureus. Description: Antibacterial activity against Staphylococcus aureus ATCC 25923 at < 256 ug/mL after 18 to 24 hrs by CA-SFM and NCCLS-based broth microdilution method. The class given is functional, organism-based.
Experiment [8] relates to Pseudomonas aeruginosa. Description: Antibacterial activity against Pseudomonas aeruginosa ATCC 27853 at < 256 ug/mL after 18 to 24 hrs by CA-SFM and NCCLS-based broth microdilution method. The class given is functional, organism-based.
The test system of experiment [9] is Enterococcus faecalis. In words: Antibacterial activity against Enterococcus faecalis ATCC 29212 at < 256 ug/mL after 18 to 24 hrs by CA-SFM and NCCLS-based broth microdilution method. In kind it is functional, organism-based.
Experiment [10] concerns Escherichia coli. In words: Antibacterial activity against Escherichia coli ATCC 25922 at < 256 ug/mL after 18 to 24 hrs by CA-SFM and NCCLS-based broth microdilution method. The class given is functional, organism-based.

Structures are written as SMILES. ≈ marks a conversion by molar mass, not a printed value. Calls of active or inactive are those of the source. No cut-off for these calls is given here.

What is called MIC is the lowest concentration found to suppress growth. The low end stands for inhibition by little substance, the high end for a need for much substance. Consider `CCn1cc(C(=O)OCCCOc2c3cc(CCN)cc2Cc2cc(CCN)cc(c2O)Cc2cc(CCN)cc(c2O)Cc2cc(CCN)cc(c2O)C3)c(=O)c2ccc(C)nc21`, for which the minimal inhibitory concentration (MIC) with Pseudomonas aeruginosa [1] worked out at 100 µM (≈ 86.9 µg/mL); with Staphylococcus aureus [2] it was 50 µM (≈ 43.5 µg/mL); with Escherichia coli [3] it was 25 µM (≈ 21.7 µg/mL); against Enterococcus faecalis [4] it was 100 µM (≈ 86.9 µg/mL); with Staphylococcus aureus [5], 50 µM (≈ 43.5 µg/mL).
Take `CCn1cc(C(=O)O)c(=O)c2ccc(C)nc21` [NALIDIXIC ACID]: the MIC against Pseudomonas aeruginosa [1] came to 200 µM (≈ 46.4 µg/mL); against Staphylococcus aureus [2], 200 µM (≈ 46.4 µg/mL); with Escherichia coli [3], 100 µM (≈ 23.2 µg/mL); against Enterococcus faecalis [4], 200 µM (≈ 46.4 µg/mL); against Staphylococcus aureus [5], 200 µM (≈ 46.4 µg/mL).
`O=C([O-])C(F)(F)F.[Na+]`: the result in the experiment on Staphylococcus aureus [6], with Staphylococcus aureus [7], in the experiment with Pseudomonas aeruginosa [8], in the experiment with Enterococcus faecalis [9] and in the experiment on Escherichia coli [10] was inactive.
As for `NCCc1cc2c(O)c(c1)Cc1cc(CCN)cc(c1O)Cc1cc(CCN)cc(c1OCCCO)Cc1cc(CCN)cc(c1O)C2`, the minimum inhibitory concentration (MIC) in the experiment with Pseudomonas aeruginosa [1] was 220 µM (≈ 144 µg/mL); against Staphylococcus aureus [2], 220 µM (≈ 144 µg/mL); against Escherichia coli [3] it was 110 µM (≈ 72 µg/mL); against Enterococcus faecalis [4] it was over 220 µM; against Staphylococcus aureus [5], 220 µM (≈ 144 µg/mL).

The values above are taken from ChEMBL document CHEMBL1151908, “Towards calixarene-based prodrugs: Drug release and antibacterial behaviour of a water-soluble nalidixic acid/calix[4]arene ester adduct” (Bioorg Med Chem Lett, 2009).
